# Experimental data from the array DNA melting data of Ke et al. (doi:10.1101/2024.01.08.574731).
# How the values were obtained:
# [1] = folding enthalpy; higher = less favourable; fluorescence melt of hairpins on a sequencing array, two-state fit; conditions: sodium 0.088 M
# Outline: (§1)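 In 50 mM Na-HEPES pH 8.0 containing 25 mM NaCl, hairpins from the library on a sequenced MiSeq flow cell were imaged for Cy3 fluorescence at 2.5 °C steps up to 60 °C, with Cy3 and quencher oligos annealed. After normalisation to pre-quench Cy3 and to control constructs, two-state fits with bootstrapping gave melting temperature and folding enthalpy. Four replicates were combined by inverse-variance weighting, and fitted temperatures were shifted up by 9.35 °C to match UV melts.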
# [2] = melting temperature; fluorescence melt of hairpins on a sequencing array, two-state fit, raised by 9.35 °C to match UV melts; conditions: sodium 0.088 M
# Outline: as §1
Sequence,folding enthalpy [1],Tm [2]
GACTTAACGAAAGTTGTC (((..(((....)))))),-16.8 kcal/mol,32.2 °C
GACTTACCGAAAGGTGTC (((..(((....)))))),-16.4 kcal/mol,36.3 °C
GACTTACGAAAGTACGTC (((.(((....))).))),-33.2 kcal/mol,44.3 °C
GACTTAGAAATAAGTC ((((((....)))))),-30 kcal/mol,43.8 °C
GACTTAGGAAACTAAGTC (((((((....))))))),-37.3 kcal/mol,53.8 °C
GACTTAGGAAACTAGGTC (((.(((....))).))),-32.1 kcal/mol,36.8 °C
GACTTAGGAAACTGAGTC ((((.((....)).)))),-36.1 kcal/mol,41.2 °C
GACTTCCCGAAAGGGGTC (((..(((....)))))),-10.5 kcal/mol,34 °C
GACTTCGGAAACGAGGTC (((.(((....))).))),-35.9 kcal/mol,49.9 °C
GACTTGCGAAAGCAGTC (((.(((....)))))),-17.4 kcal/mol,51.9 °C
GACTTGCGAAAGCATGTC (((.(((....))).))),-25.2 kcal/mol,55.8 °C
GACTTGGCGAAAGCCGTC (((..(((....)))))),-7.4 kcal/mol,48.4 °C
GACTTGGGAAACCGAGTC ((((.((....)).)))),-45.3 kcal/mol,49.5 °C
GACTTTGGAAACAAAGTC (((((((....))))))),-44.5 kcal/mol,57.8 °C
GAGAAAGAAATTTCTC ((((((....)))))),-18.8 kcal/mol,36.4 °C
GAGAAAGGAAACTTTCTC (((((((....))))))),-39.2 kcal/mol,50.8 °C
GAGAACGAAAGTTAGCTC ((((((....)))..))),-10 kcal/mol,24.5 °C
GAGAACGAAAGTTCACTC ((((((....)))..))),-17.2 kcal/mol,44.3 °C
GAGAAGGGAAACCTTCCC (.(((((....))))).),-15.9 kcal/mol,34.6 °C
GAGAAGGGAAACTTTCTC (((((.(....).))))),-22.7 kcal/mol,31.8 °C
GAGAATGGAAACATTTTC ((.((((....)))).)),-14.8 kcal/mol,29.4 °C
GAGACCCCGAAAGGGCTC (((..(((....)))))),-22.6 kcal/mol,47.2 °C
GAGACCGAAAGGTACTC ((((((....))).))),-17.5 kcal/mol,43.3 °C

Sequence,folding enthalpy [1],Tm [2]
GAGACCGAAAGGTGGCTC ((((((....)))..))),-19.2 kcal/mol,43.4 °C
GAGACCGCGAAAGCGCTC (((..(((....)))))),-7.65 kcal/mol,26.6 °C
GAGACCGGAAACAGTCTC (((((.(....).))))),-27.5 kcal/mol,40.4 °C
GAGACGACGAAAGTCCTC (((..(((....)))))),-16.7 kcal/mol,26.8 °C
GAGACGCGAAAGCGACTC (((.(((....))).))),-24.9 kcal/mol,66.4 °C
GAGACGCGAAAGCGCCTC (((.(((....))).))),-30.3 kcal/mol,58.7 °C
GAGACGGGAAACCGTTTC ((.((((....)))).)),-23.4 kcal/mol,45.8 °C
GAGACTGCGAAAGCACTC (((..(((....)))))),-9.86 kcal/mol,26.7 °C
GAGACTGGAAACAGTCCC (.(((((....))))).),-11 kcal/mol,44.9 °C
GAGAGAACGAAAGTTCTC (((..(((....)))))),-14.7 kcal/mol,52.5 °C
GAGAGACGAAAGTCCCTC (((.(((....))).))),-25.8 kcal/mol,44.9 °C
GAGAGAGAAATCTCTC ((((((....)))))),-27.6 kcal/mol,45.8 °C
GAGAGCACGAAAGTGCTC (((..(((....)))))),-7.79 kcal/mol,64.1 °C
GAGAGCCGAAAGGCCCTC (((.(((....))).))),-18.3 kcal/mol,51.3 °C
GAGAGCGAAAGCTACTC ((((((....))).))),-14.5 kcal/mol,43.7 °C
GAGAGCGAAAGCTTCCTC ((((((....)))..))),-10.7 kcal/mol,27.3 °C
GAGAGGACGAAAGTCCTC (((..(((....)))))),-8.73 kcal/mol,60.8 °C
GAGAGGCGAAAGCCACTC (((.(((....))).))),-20.6 kcal/mol,53.3 °C
GAGAGGGCGAAAGCCCTC (((..(((....)))))),-6.41 kcal/mol,66.5 °C
GAGAGGGGAAACCCCCTC (((.(((....))).))),-14.9 kcal/mol,47.9 °C
GAGAGGGGAAACCCTCCC (.(((((....))))).),-13.7 kcal/mol,41.2 °C
GAGAGGGGAAACCCTCTC (((((((....))))))),-39 kcal/mol,63.5 °C
GAGAGTGGAAACGCTTTC ((.((.(....).)).)),-9.25 kcal/mol,27.3 °C

Sequence,folding enthalpy [1],Tm [2]
GAGATAGGAAACTATCTC (((((((....))))))),-35 kcal/mol,53.1 °C
GAGATCACGAAAGTGCTC (((..(((....)))))),-12.1 kcal/mol,29.9 °C
GAGATCGAAAGATCTC ((((((....)))))),-38.2 kcal/mol,63.2 °C
GAGATCGGAAACGACCTC (((.(((....))).))),-29.8 kcal/mol,42.5 °C
GAGATCGGAAACGATCCC (.(((((....))))).),-12.9 kcal/mol,42.9 °C
GAGATGCCGAAAGGCCTC (((..(((....)))))),-10.1 kcal/mol,32.1 °C
GAGATGCGAAAGCACCTC (((.(((....))).))),-23.9 kcal/mol,49 °C
GAGATGGGAAACCACCTC (((.(((....))).))),-31.1 kcal/mol,36.1 °C
GAGATTCCGAAAGGACTC (((..(((....)))))),-12.2 kcal/mol,30.5 °C
GAGATTGGAAACAACCTC (((.(((....))).))),-21 kcal/mol,32 °C
GAGATTGGAAACAGTCTC ((((.((....)).)))),-27.4 kcal/mol,40.8 °C
GAGCAACGAAAGTTCTC (((.(((....)))))),-20.1 kcal/mol,35.6 °C
GAGCAAGGAAACTTGCCC (.(((((....))))).),-11 kcal/mol,41 °C
GAGCACCGAAAGGTACTC (((.(((....))).))),-36.7 kcal/mol,50 °C
GAGCACGAAAGTGGACTC ((((((....)))..))),-14.2 kcal/mol,48.7 °C
GAGCACGAAAGTGGTCTC ((((((....)))..))),-24 kcal/mol,60 °C
GAGCACGGAAACACGCTC ((((..(....)..)))),-28.3 kcal/mol,37 °C
GAGCAGCCGAAAGGCCTC (((..(((....)))))),-10.8 kcal/mol,31.7 °C
GAGCAGGCGAAAGCCCTC (((..(((....)))))),-9.52 kcal/mol,31.7 °C
GAGCATGGAAACATGCTC (((((((....))))))),-37.1 kcal/mol,67.5 °C
GAGCCAGAAATGGCTC ((((((....)))))),-32.4 kcal/mol,66.8 °C
GAGCCCCGAAAGGGACTC (((.(((....))).))),-35.2 kcal/mol,58.6 °C
GAGCCCCGAAAGGGCCTC (((.(((....))).))),-14.6 kcal/mol,47.3 °C

Sequence,folding enthalpy [1],Tm [2]
GAGCCCGAAAGGGAACTC ((((((....)))..))),-16.4 kcal/mol,47.5 °C
GAGCCCGAAAGGGCCCTC ((((((....)))..))),-9.76 kcal/mol,47.6 °C
GAGCCCGGAAACGAGCCC (.((.((....)).)).),-14 kcal/mol,29.1 °C
GAGCCGACGAAAGTCCTC (((..(((....)))))),-8.43 kcal/mol,27.9 °C
GAGCCGCGAAAGCGACTC (((.(((....))).))),-26.2 kcal/mol,65.3 °C
GAGCCGGGAAACCGACTC (((.(((....))).))),-42.8 kcal/mol,49.5 °C
GAGCGACGAAAGTCACTC (((.(((....))).))),-25.9 kcal/mol,52.2 °C
GAGCGCGGAAACACGCCC (.(((.(....).))).),-12 kcal/mol,38.4 °C
GAGCGCGGAAACACGCTC (((((.(....).))))),-41.1 kcal/mol,56.2 °C
GAGCGGCGAAAGCCACTC (((.(((....))).))),-24.5 kcal/mol,58 °C
GAGCGTGCGAAAGCACTC (((..(((....)))))),-5.83 kcal/mol,26.9 °C
GAGCGTGGAAACACACCC (.(.(((....))).).),-18.9 kcal/mol,25.4 °C
GAGCTAGGAAACTGGCTC ((((.((....)).)))),-36.2 kcal/mol,51.9 °C
GAGCTCACGAAAGTGCTC (((..(((....)))))),-20.8 kcal/mol,44.4 °C
GAGCTCGGAAACGAACTC (((.(((....))).))),-28.6 kcal/mol,44.9 °C
GAGCTGCGAAAGCATCTC (((.(((....))).))),-29.4 kcal/mol,46.8 °C
GAGCTGGGAAACCAGCCC (.(((((....))))).),-11.4 kcal/mol,46.9 °C
GAGCTGGGAAACCGGTTC ((.(.((....)).).)),-23.3 kcal/mol,35.7 °C
GAGCTTGGAAACAAACTC (((.(((....))).))),-23.9 kcal/mol,35.8 °C
GAGGAAACGAAAGTTCTC (((..(((....)))))),-13.3 kcal/mol,24.6 °C
GAGGAAGGAAACTTCCCC (.(((((....))))).),-11 kcal/mol,35.2 °C
GAGGAAGGAAACTTTCTC (((.(((....))).))),-28.9 kcal/mol,35.3 °C
